Results collected from several papers.
Medium: plasma

N#Cc1ccc(Nc2nc(N)cc(Oc3c(F)cc(-c4ccc(C#N)cc4)cc3F)n2)cc1  AUC (Sprague-Dawley rat; intravenous; 1 mg/kg): 308 ng·h/mL
CCNC(=O)c1nc(-c2ccc3[nH]c(-c4nc(C)no4)cc3c2)c(C)[nH]1  AUC (Sprague-Dawley rat; oral; 10 mg/kg): 10.3 µM·h
Cl.Clc1ccc2c(c1)nc(N1CCNCC1)n2Cc1ccccc1  AUC (rat; oral; 5 mg/kg): 1.5 µM·h
N#Cc1[nH]nnc1-c1cccc(-c2cc(F)cc(C(F)(F)F)c2)c1  AUC (male Sprague-Dawley rat; oral; 10 mg/kg): 68200 ng·h/mL
CCOC(=O)[C@@]12C[C@@H]1[C@@H](n1ccc3c(NC)nc(C#Cc4ccc(Cl)s4)nc31)[C@H](O)[C@@H]2O  AUC(0-inf) (male Sprague-Dawley rat; intravenous; 0.5 mg/kg): 31.1 ng·h/mL
C=CC(=O)N1CC2CC(n3nc(-c4ccc(C(=O)Nc5ccccn5)cc4)c4c(N)ncnc43)CC2C1 (stereo not shown)  AUC(0-t) (male Wistar rat; oral; 3 mg/kg): 908 ng·h/mL
CCc1cc(C(=O)NC)c2nccc(N3CCc4c(cc(Cn5ccnc5)cc4-c4cn(C)nc4C(F)(F)F)C3=O)c2c1  AUC(0-t) (male Sprague-Dawley rat; oral; 100 mg/kg; single dose): 37200 ng·h/mL
Cc1noc(-c2cc3cc(-c4nc(C(=O)NCc5ccncc5)[nH]c4C)ccc3[nH]2)n1  AUC (Sprague-Dawley rat; oral; 10 mg/kg): 11.1 µM·h
N#Cc1[nH]nnc1-c1cc(Cl)cc(/C=C/c2cccc(C(F)(F)F)c2)c1  AUC (male Sprague-Dawley rat; oral; 10 mg/kg): 16700 ng·h/mL
COc1cc2c3c(n(CCCN4CCOCC4)c(=O)c2cc1OC)-c1cc2c(cc1C3=O)OCO2  AUC(0-inf) (female Fischer 344 rat; intravenous; 12 mg/m²; single dose): 403 ng·h/mL
